Experimental data as given in publication PMC7008087 (Biochimica et biophysica acta. Molecular cell research, 2019).
Blank lines part the entries; values can stand above or below the molecule they belong to.

What was measured:
[1] = tested on: H441 and Calu-3 cells; assay: Cell-proliferation, H441 and Calu-3 reported together; assay type: cell-based, human; conditions: for effect on Bn-stimulated increase in cell-proliferation: H441 and Calu-3 cells, Bn 1 μM, 24 hr, CCK-8 and MTS
[2] = tested on: p44/42; assay: p44/42 MAPK phosphorylation; assay type: cell-based, human
[3] = tested on: Akt; assay: Akt phosphorylation; assay type: cell-based, human
[4] = tested on: EGFR; assay: EGFR phosphorylation; assay type: cell-based, human; conditions: for EC50, EGFR phosphorylation: mean ± SEM of three independent experiments
How it was run: (§1)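 H441 or H2087 cells at 80% confluence were serum-starved overnight, then given Bn (0.1-100 nM) or NRG-1 (0.1-100 ng/mL) for 3 min. Cells were lysed in RIPA buffer (pH 7.6) and protein was measured by BCA. Lysates were run on a 4–20% gel and blotted for phospho-EGFR Tyr1068, HER2 Tyr1248 and HER3 Tyr1289, with tubulin as loading control. Bands were read by densitometry as % basal; mean ± SEM, ≥3 experiments.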

[5] = tested on: HER2; assay: HER2 phosphorylation; assay type: cell-based, human; conditions: for EC50, HER2 phosphorylation: mean ± SEM of three independent experiments
How it was run: as §1

[6] = biological target: HER3 (Homo sapiens, UniProt P21860); assay: HER3 phosphorylation; assay type: cell-based; conditions: for EC50, HER3 phosphorylation: mean ± SEM of three independent experiments
How it was run: as §1

[7] = tested on: EGFR, HER2, and HER3; assay: EGFR, HER2 and HER3 phosphorylation reported together; assay type: cell-based, human
How it was run: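 Time course: serum-starved (overnight) H441, H2087 or Calu-3 cells were stimulated with Bn 100 nM or NRG-1 100 ng/mL for 3-60 min. Cells were lysed in RIPA and blotted for phospho-EGFR (Tyr1068), HER2 (Tyr1248) and HER3 (Tyr1289) using primary antibodies at 1:1000 overnight at 4 °C. Tubulin served as loading control, and background-subtracted densitometry was expressed as % of basal.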

[8] = tested on: HER3/EGFR; assay: HER3/EGFR heterodimerization; assay type: cell-based, human; conditions: H441 and Calu-3 cells; 100 nM Bn or 100 ng/mL NRG-1
How it was run: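 Serum-starved (overnight) 80%-confluent cells treated with test peptide (100 nM) or reference ligand (100 ng/mL); lysed in RIPA (pH 7.6), sonicated, cleared. 800 μg protein with anti-HER3 antibody, 1 hr at 4 °C, then protein A/G agarose overnight at 4 °C; five RIPA washes. Immunoblotted for partner receptors by chemiluminescence; background-subtracted densitometry as ratio to untreated control; whole-extract tubulin as loading control.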

[9] = tested on: HER3/HER2; assay: HER3/HER2 heterodimerization; assay type: cell-based, human; conditions: H441 and Calu-3 cells; 100 nM Bn or 100 ng/mL NRG-1
How it was run: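 Serum-starved H441 and Calu-3 cells received no addition, 100 nM Bn or 100 ng/mL NRG-1. RIPA lysate (800 μg protein) was incubated with anti-HER3 antibody for 1 hr at 4 °C, then with protein A/G agarose overnight at 4 °C. Beads were washed five times in RIPA and boiled in Laemmli buffer. Partners were detected by Western blot, with tubulin from whole-cell extract as loading control; values are given as ratio to control.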

[10] = Wortmannin 1 μM or LY294002 10 μM
[11] = H441 cells, NRG-1 0.1-100 ng/mL, 3 min
[12] = H2087 cells, 100 nM Bn or 100 ng/mL NRG-1, 3 min
[13] = H441 cells, dose-response, 3 min, Bn 100 nM maximal, NRG-1 0.1-100 ng/mL
[14] = Calu-3 cells, Bn 100 nM or NRG-1 100 ng/mL

Molecule: O=c1cc(N2CCOCC2)oc2c(-c3ccccc3)cccc12 [LY294002]
effect on Bn-stimulated increase in cell-proliferation [1, 10]: no significant effect

Molecule: COC[C@H]1OC(=O)c2coc3c2[C@@]1(C)C1=C(C3=O)[C@@H]2CCC(=O)[C@@]2(C)C[C@H]1OC(C)=O [Wortmannin, wortmannin]
effect on Bn-stimulated increase in cell-proliferation [1, 10]: no significant effect

Molecule: COc1cc2ncnc(Nc3ccc(F)c(Cl)c3)c2cc1OCCCN1CCOCC1 [gefitinib]
effect on Bn-stimulated phosphorylation of p44/42 ([2]; H441 cells, gefitinib 10 μg/mL or EGFR knockdown, Bn 100 nM, 15 min): did not affect
activity at 10 µg/mL ([2]; Homo sapiens, NCI-H441, read-out: basal phosphorylation of p44/42 (% of control)): 75%
effect on Bn-induced increment of Akt phosphorylation [3]: no significant inhibitory effect
activity at 10 µg/mL ([3]; Homo sapiens, NCI-H441, read-out: basal phosphorylation of Akt (% of control)): 79%
effect on Bn-stimulated increase in cell-proliferation ([1]; gefitinib 10 μg/mL): no effect
activity at 10 µg/mL ([1]; Homo sapiens, 24 h, read-out: basal stimulation (% of control)): 36 to 45%

EC50, EGFR phosphorylation [4, 11]: 4.9 ± 0.9 ng/mL
EC50, EGFR phosphorylation ([4]; H2087 cells, NRG-1, 3 min): 9.7 ± 1.3 ng/mL
EC50, HER2 phosphorylation [5, 11]: 16.3 ± 3.4 ng/mL
EC50, HER2 phosphorylation ([5]; H2087 cells, NRG-1, 3 min): 7.8 ± 2.0 ng/mL
phosphorylation of HER3 maintained at 60 minutes (fold increase) ([6]; H441 cells, NRG-1 100 ng/mL, 60 minutes, p < 0.05 vs. control): 20 fold
maximal HER3 phosphorylation (fold increase) [6, 13]: 44 fold
HER3 phosphorylation (fold increase) [6, 12]: 21 fold
duration of HER3 phosphorylation ([6]; H2087 cells, NRG-1 100 ng/mL): prolonged phosphorylation
Molecule: neuregulin-1 [NRG-1]
maximum EGFR phosphorylation (fold increase) [4, 12]: 5.2 fold
maximal HER2 phosphorylation (fold increase) [5, 13]: 34 fold
HER2 phosphorylation (fold increase) [5, 12]: 22 fold
duration of HER2 phosphorylation ([5]; H2087 cells, NRG-1 100 ng/mL): prolonged phosphorylation
phosphorylation of p44/42 at 60 minutes [2, 14]: still present
stimulation time of maximum phosphorylation of p44/42 ([2]; H441, H2087 and Calu-3 cells, Bn 100 nM or NRG-1 100 ng/mL): 15 min
phosphorylation of p44/42 at 60 minutes ([2]; H441 and H2087 cells, Bn 100 nM or NRG-1 100 ng/mL): not maintained at 60 minutes
time of maximum phosphorylation of Akt ([3]; H441, H2087 and Calu-3 cells, NRG-1 100 ng/mL): 60 min
stimulation time of maximum EGFR, HER2 and HER3 phosphorylation [7, 14]: 30 to 60 min
maximal stimulation compared with Bn ([7]; H441, H2087 and Calu-3 cells, Bn 100 nM, NRG-1 100 ng/mL): greater than that seen with Bn
time of maximum phosphorylation of EGFR, HER2, and HER3 ([7]; H441 cells, Bn 100 nM or NRG-1 100 ng/mL): 3 min
HER3/EGFR heterodimerization [8]: induced HER3/EGFR
HER3/HER2 heterodimerization [9]: HER3/HER2 heterodimerization in both cell-lines

EC50, HER3 phosphorylation [6, 11]: 14.3 ± 1.7 ng/mL
EC50, HER3 phosphorylation ([6]; H2087 cells, NRG-1, 3 min): 8.1 ± 1.7 ng/mL
B1: neuregulin-1 (protein)
chain: TSHLVKCAEKEKTFCVNGGECFMVKDLSNPSRYLCKCPNEFTGDRCQNYVMASFYKHLGIEFMEAEELYQK
modifications: the alternative R&D product is the beta1 ECD (2-246)
